PAX8 reporter – PAX8 transcriptional activity inhibition. 1.2% of 360,000 active. inhibition, % at 12.6 µM. RMG-I TPO-luciferase reporter, SteadyGlo, 24 h;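 active = mean replicate inhibition at least 60% with every replicate also reaching 60%; inconclusive = only one of the two criteria is met; inactive = mean below 60% and not all replicates reaching 60%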;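 also: luciferase light reporting Pax8 driven TPO promoter activity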
FGF22 binding – binders of recombinant human FGF22 by thermal shift; Q9HCT0; SYPRO orange fluorescence; percent of sucrose octasulfate shift, DMSO zero; activity (Tm shift, normalised), % at 9.99 µM; 1.5% of 340,000 active; AID 651658;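 active = mean Tm shift, scaled 0 neutral to 100 positive control, at about 1.3% or above, every replicate too, limit read from the data; inconclusive = no clear call, values can overlap the other calls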
Target sequence (Q9HCT0 whole entry, looked up): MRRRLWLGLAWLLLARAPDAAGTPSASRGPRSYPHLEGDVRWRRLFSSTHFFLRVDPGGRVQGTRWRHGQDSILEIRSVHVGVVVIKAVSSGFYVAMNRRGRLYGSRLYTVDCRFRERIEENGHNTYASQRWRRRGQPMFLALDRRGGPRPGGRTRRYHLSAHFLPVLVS
Env fusion inh – blocks HIV Env-driven cell-cell fusion; 1.1% of 360,000 active; HeLa-JRFL Env/CEM21 cell fusion, luciferase; AID 651610; inhibition, % at 12.3 µM;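 active = mean replicate inhibition score of at least 50 and every replicate individually at or above 50; inconclusive = only one of the two criteria met; inactive = mean below 50 and not all replicates reaching 50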
FN deposition inh – fibronectin deposition inhibition. AID 743247. inhibition, % at 12.6 µM. AH1F fibroblasts, Alexa488-fibronectin deposition fluorescence, overnight. 0.086% of 350,000 active;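 active = mean inhibition across replicates of 30% or more, regardless of how many single replicates reach that level; inconclusive = mean under 30% yet at least half of replicates reach 30%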
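material = AH1F fibroblast monolayer depositing Alexa488-labelled fibronectin into matrix | amount = 10000 AH1F cells/well | buffer or medium = DMEM plus 2% serum, read in PBS | incubation = 1 h cell adhesion before compound, then overnight fibronectin incubation | detection = fluorescence at 485 nm excitation, 525 nm emission | evaluation = percent inhibition as loss of matrix-bound fibronectin fluorescence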
EWS-Fli block – EWS/Fli transcriptional activity inhibition. A673 NR0B1-luciferase reporter, viability-normalised. inhibition, % at 12.6 µM. 0.67% of 350,000 active. AID 651661;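 active = mean inhibition of at least 50% after viability correction, with every replicate also passing that limit; inconclusive = mean reaches 50% but only one of two replicates passes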;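 also: firefly luciferase signal divided by Alamar Blue viability fluorescence both relative to DMSO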
PGC1a acetyl inh – lowers PGC1a acetylation signal in U2OS cells | 0.17% of 350,000 active | AID 651687 | inhibition, % at 15.6 µM | AlphaScreen anti-acetyl-lysine; with virally co-expressed GCN5 acetyltransferase;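 active = every replicate shows inhibition of at least 40%; inconclusive = mean inhibition at least 40% but some replicate below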
Hits are given with their value; i = inactive; ? = inconclusive; nt = no result given; [ ] = remark or other dose. In the library only some 3.1% were active in any assay of this set; here they are far more common.

SMILES | PAX8 reporter | FGF22 binding | Env fusion inh | FN deposition inh | EWS-Fli block | PGC1a acetyl inh
COc1ccc(NC(=O)N(C)C[C@@H]2Oc3ccc(NC(=O)CCC(F)(F)F)cc3CC(=O)N([C@H](C)CO)C[C@H]2C)cc1 | i | i | i | i | i | i
Cc1nc2ccc(NC(=O)CCS(=O)(=O)c3ccccc3)cc2s1 | i | i | i | i | i | nt
O=C(NNC(=S)NC(=O)c1ccco1)c1ccc(F)cc1 | i | 6.2 | i | i | i | i
O=C(Nc1ccccc1F)N1C[C@@H]2[C@H](c3ccccc31)[C@H](CO)N2C(=O)Cc1ccccc1 | i | i | nt | nt | i | i
O=C(Nc1cccc(Cl)c1)N[C@@H]1CC[C@H](CCNC(=O)C2CCOCC2)O[C@H]1CO | i | i | i | nt | i | i
CSCCC(NC(=O)c1ccccc1Br)C(=O)NC(C)CCc1ccccc1 (centres undefined) | i | i | 64.0 | nt | nt | i
O=[N+]([O-])c1ccc(Oc2ccc(S(=O)(=O)Nc3ccccc3)cc2)cc1 | nt | nt | nt | nt | nt | i
C[C@@H]1CN([C@H](C)CO)C(=O)c2cc(NS(=O)(=O)c3ccc(F)cc3)ccc2O[C@@H](C)CCCCO[C@H]1CN(C)Cc1ccc(Cl)c(Cl)c1 | 69 | i | i | i | i | i
CON(C)c1nc(OCCNC(=O)COc2ccc(Cl)cc2C)nc(N(C)C)n1 | i | nt | 163 | i | nt | i
Cc1cccc(-n2cc(-c3ccccc3)c3c(N4CCOCC4)ncnc32)c1 | 67.6 | i | ? | i | i | i
COc1cc(/C=N/NS(=O)(=O)c2ccc(C)cc2)ccc1OCc1ccc(C(=O)O)cc1 | 100 | nt | 72 | i | nt | nt
COc1ccc(Nc2c3c(nc4ccccc24)CCC3)c(OC)c1 | i | i | i | i | i | i
Cc1ccc(S(=O)(=O)Nc2ccc3c(c2)C(=O)N([C@@H](C)CO)C[C@H](C)[C@@H](CN(C)S(=O)(=O)c2ccc(C)cc2)OCCCC[C@@H](C)O3)cc1 | i | i | i | i | i | i
CCOC(=O)C(=O)Cc1cccnn1 | i | 43 | i | i | i | i
CN(C)c1ncnc2c1nnn2C1OC(CO)C(O)C1O (centres undefined) | 91 | i | i | i | i | i
CC(C)NC(=O)Nc1ccc2c(c1)C(=O)N([C@H](C)CO)C[C@@H](C)[C@H](CN(C)CC1CCCCC1)OCCCC[C@H](C)O2 | i | i | i | i | nt | i
O=C(C[C@@H]1C=C[C@H](NC(=O)c2cccnc2)[C@@H](CO)O1)NCCN1CCCCC1 | nt | nt | nt | i | nt | i
C[C@@H]1CCCCO[C@@H](CN(C)Cc2ccc(Cl)c(Cl)c2)[C@H](C)CN([C@H](C)CO)C(=O)c2cc(NC(=O)Nc3ccccc3)ccc2O1 | 90.1 | i | i | i | i | i
COc1ccc(C(CC(=O)O)NS(=O)(=O)c2ccc(C)cc2)cc1OC (centres undefined) | nt | nt | nt | nt | nt | i
Cc1cc(Br)cn2c(Cc3cccc(Cl)c3)c(-c3ccco3)nc12 | i | i | i | i | i | nt
Cc1occc1C(=O)N/N=C/C=C/c1ccccc1 | i | 43 | i | i | i | nt
CCN(CCn1cccn1)C(=O)CC1C(=O)NCCN1CCc1ccccc1 (centres undefined) | i | i | 87.9 | i | i | i
COCc1cc(C)nc(SCC(=O)Nc2cccc(C)c2C)c1C#N | nt | i | nt | nt | i | i
COc1ccccc1S(=O)(=O)N(C)C[C@H]1OCc2ccccc2-c2c(n(C)c3ccccc23)C(=O)N([C@H](C)CO)C[C@@H]1C | 61.9 | i | i | i | i | i
Cc1ccc(S(=O)(=O)Nc2ccc3c(c2)C(=O)N([C@H](C)CO)C[C@H](C)[C@@H](CN(C)Cc2ccc(C(F)(F)F)cc2)OCCCC[C@@H](C)O3)cc1 | i | i | i | i | i | i
SMILES | PAX8 reporter | FGF22 binding | Env fusion inh | FN deposition inh | EWS-Fli block | PGC1a acetyl inh
O=C(Nc1ccc(F)cc1)N[C@H]1CC[C@H](CCn2cc(-c3ccccc3F)nn2)O[C@@H]1CO | nt | i | i | i | i | i
Cc1ccc(-n2cc(-c3ccccc3)c3c(N4CCOCC4)ncnc32)cc1 | i | 42.9 | i | i | i | nt
CCCC(=O)Nc1ccc2c(c1)OC[C@H](C)N(C(C)=O)C[C@H](C)[C@@H](OC)CN(C)C2=O | nt | nt | nt | i | nt | i
COCC#Cc1cnc2c(c1)C(=O)N([C@@H](C)CO)C[C@@H](C)[C@H](CN(C)C(=O)c1ccc(F)cc1)O2 | nt | i | i | i | i | i
O=C1C=C(NCc2ccc(Cl)c(Cl)c2)CC1 | nt | nt | nt | nt | nt | i
Cc1ccccc1S(=O)(=O)N1C[C@@H](O)COC[C@@H]2O[C@@H](CC(=O)O)CC[C@H]21 | i | i | i | i | i | i
Nc1ccc(-c2ncc(-c3ccccc3)o2)cc1 | i | i | i | i | 65 | nt
Cc1ccc(/C=N/NC(=O)c2cc(C3CC3)nc3ccccc23)o1 | i | 43.4 | nt | i | i | i
CCOc1ncccc1C(=O)N1CCCSC1=Nc1ccc(C(C)=O)cc1 | i | 43 | i | i | i | i
COCC#Cc1ccc([C@@H]2[C@H](CO)N3C(=O)CN(C(=O)Nc4ccccc4F)C[C@@H]23)cc1 | nt | nt | nt | i | i | i
CCCN1[C@@H]2Cn3c(cccc3=O)[C@H]1[C@@H](C(=O)NC1Cc3ccccc3C1)[C@@H]2CO | nt | i | nt | nt | i | nt
Cc1noc(C)c1S(=O)(=O)Nc1ccc2c(c1)C(=O)N([C@H](C)CO)C[C@@H](C)[C@H](CN(C)C(=O)Nc1cccc3ccccc13)O2 | nt | i | nt | nt | i | i
COc1cc(N2C(=O)c3ccccc3C2=O)c(Cl)cc1C(=O)OCC(=O)N(C)C | i | 43 | i | i | i | nt
COc1ccc(C(=O)NNC(=S)NC(=O)c2ccco2)cc1 | i | nt | i | i | nt | i
Cc1ccc2c(C)c(C(=O)NCc3ccc(S(N)(=O)=O)cc3)oc2c1C | i | 43 | i | i | i | i
COc1ccccc1S(=O)(=O)N(C)C[C@H]1Oc2cc(C#CCC(C)C)ccc2S(=O)(=O)N([C@@H](C)CO)C[C@H]1C | nt | nt | 55.0[16.7 µM] | nt | i | i
C[C@H](O)C#Cc1ccc2c(c1)O[C@@H](CN(C)CC1CC1)[C@@H](C)CN([C@@H](C)CO)S2(=O)=O | nt | nt | i | nt | i | i
